Measured values as given in ChEMBL document CHEMBL3994650, “New 1,4-dihydro[1,8]naphthyridine derivatives as DNA gyrase inhibitors” (Bioorg Med Chem Lett, 2017).
Converted amounts (≈) assume the structure as drawn. The source made the active and inactive calls. The calls are words filed in the database; no cut-off is given here.

Assays:
Staphylococcus aureus [1] = experiment: Antibacterial activity against Staphylococcus aureus ATCC 25923 incubated after 24 hrs by resazurin dye based broth microdilution assay; format: functional; conditions: ATCC 25923, 24 h
Escherichia coli [2] = experiment: Antibacterial activity against Escherichia coli ATCC 35218 incubated after 24 hrs by resazurin dye based broth microdilution assay; format: functional; conditions: ATCC 35218, 24 h
Escherichia coli [3] = experiment: Antibacterial activity against Escherichia coli ATCC 25922 incubated after 24 hrs by resazurin dye based broth microdilution assay; format: functional; conditions: ATCC 25922, 24 h
Klebsiella pneumoniae = experiment: Antibacterial activity against Klebsiella pneumoniae ATCC 700603 incubated after 24 hrs by resazurin dye based broth microdilution assay; format: functional; conditions: Klebsiella pneumoniae, 700603, 24 h
Enterococcus faecalis [4] = experiment: Antibacterial activity against Enterococcus faecalis ATCC 29212 incubated after 24 hrs by resazurin dye based broth microdilution assay; format: functional; conditions: ATCC 29212, 24 h
Enterococcus faecalis [5] = experiment: Antibacterial activity against Enterococcus faecalis ATCC 51299 incubated after 24 hrs by resazurin dye based broth microdilution assay; format: functional; conditions: ATCC 51299, 24 h
Listeria monocytogenes = experiment: Antibacterial activity against Listeria monocytogenes ATCC 7644 incubated after 24 hrs by resazurin dye based broth microdilution assay; format: functional; conditions: ATCC 7644, 24 h
Pseudomonas aeruginosa = experiment: Antibacterial activity against Pseudomonas aeruginosa ATCC 27853 incubated after 24 hrs by resazurin dye based broth microdilution assay; format: functional; conditions: ATCC 27853, 24 h
[6] = tested on: Escherichia coli ATCC 25922; experiment: Inhibition of Escherichia coli DNA gyrase assessed as inhibition of enzyme-mediated supercoiling of relaxed pHOT1 DNA substrate at […] to […] ug/ml after 30 mins by gel electrophoresis method
NIH3T3 = experiment: Cytotoxicity against mouse NIH/3T3 cells assessed as reduction in cell proliferation after 24 hrs by MTT assay; format: cell-based; conditions: NIH3T3, 24 h
Staphylococcus aureus [7] = experiment: Antibacterial activity against Staphylococcus aureus ATCC 25923 assessed as decrease in ATP level at […] ug/ml after 24 hrs by BacTiter-Glo reagent based bioluminescence assay; format: functional
[8] = Selectivity index, ratio of IC50 for mouse NIH/3T3 cells to MIC90 for Klebsiella pneumoniae ATCC 700603; format: toxicity; conditions: read-out: Selectivity Index
[9] = Selectivity index, ratio of IC50 for mouse NIH/3T3 cells to MIC90 for Listeria monocytogenes ATCC 7644; format: toxicity; conditions: read-out: Selectivity Index
[10] = tested on: Escherichia coli ATCC 25922; experiment: Inhibition of Escherichia coli DNA gyrase assessed as inhibition of enzyme-mediated supercoiling of relaxed pHOT1 DNA substrate after 30 mins by gel electrophoresis method
Summary of the method: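 E. coli DNA gyrase (1 U) was incubated with relaxed pHOT1 DNA substrate (0.25 µg) for 30 min at 37 °C. Compounds were tested at 15.6, 7.8, 3.9 and 1.95 µg/L. Controls were supercoiled DNA, relaxed DNA, relaxed DNA plus gyrase, and 1% DMSO. Supercoiling was read by agarose gel electrophoresis.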

[11] = Selectivity index, ratio of IC50 for mouse NIH/3T3 cells to MIC90 for Pseudomonas aeruginosa ATCC 27853; format: toxicity; conditions: read-out: Selectivity Index

Row | SMILES | MIC90 (Staphylococcus aureus [1]) [µg/mL] | MIC90 (Escherichia coli [2]) [µg/mL] | MIC90 (Escherichia coli [3]) [µg/mL] | MIC90 (Klebsiella pneumoniae) [µg/mL] | MIC90 (Enterococcus faecalis [4]) [µg/mL] | MIC90 (Enterococcus faecalis [5]) [µg/mL] | MIC90 (Listeria monocytogenes) [µg/mL] | MIC90 (Pseudomonas aeruginosa) [µg/mL] | inhibition [6] | inhibition [10] | IC50 (NIH3T3) [µg/mL] | Activity (Staphylococcus aureus [7]) | selectivity ratio [8] | selectivity ratio [9] | selectivity ratio [11]
1 | COc1c(N2C[C@@H]3CCCN[C@@H]3C2)c(F)cc2c(=O)c(C(=O)O)cn(C3CC3)c12 [MOXIFLOXACIN] | ≤ 1.95 | ≤ 1.95 | ≤ 1.95 | 3.9 (≈ 9.72 µM) | ≤ 1.95 | ≤ 1.95 | 3.9 (≈ 9.72 µM) | 3.9 (≈ 9.72 µM) | Active | – | 380 (≈ 946 µM) | – | – | – | –
2 | O=C(O)c1cn(-c2ccc(F)cc2F)c2nc(Sc3nc4ccccc4s3)c(F)cc2c1=O | 15.6 (≈ 32.1 µM) | 31.2 (≈ 64.4 µM) | 31.2 (≈ 64.4 µM) | 31.2 (≈ 64.4 µM) | 31.2 (≈ 64.4 µM) | 62.5 (≈ 129 µM) | 31.2 (≈ 64.4 µM) | 31.2 (≈ 64.4 µM) | – | – | – | – | – | – | –
3 | CCOC(=O)c1cn(-c2ccc(F)cc2F)c2nc(Sc3nc4ccccc4[nH]3)c(F)cc2c1=O | 125 (≈ 252 µM) | 125 (≈ 252 µM) | 62.5 (≈ 126 µM) | 125 (≈ 252 µM) | 125 (≈ 252 µM) | 62.5 (≈ 126 µM) | 125 (≈ 252 µM) | 125 (≈ 252 µM) | – | – | – | – | – | – | –
4 | CCOC(=O)c1cn(-c2ccc(F)cc2F)c2nc(N3CCN(CCCN(C)C)CC3)c(F)cc2c1=O | 62.5 (≈ 121 µM) | 125 (≈ 242 µM) | 125 (≈ 242 µM) | 250 (≈ 483 µM) | 125 (≈ 242 µM) | 62.5 (≈ 121 µM) | 125 (≈ 242 µM) | 125 (≈ 242 µM) | – | – | – | – | – | – | –
5 | N[C@@H]1[C@H]2CN(c3nc4c(cc3F)c(=O)c(C(=O)O)cn4-c3ccc(F)cc3F)C[C@@H]12 [TROVAFLOXACIN] | ≤ 1.95 | ≤ 1.95 | ≤ 1.95 | ≤ 1.95 | ≤ 1.95 | ≤ 1.95 | ≤ 1.95 | ≤ 1.95 | Active | – | 244 (≈ 587 µM) | Active | – | – | –
6 | CCOC(=O)c1cn(-c2ccc(F)cc2F)c2nc(Sc3nc4ccccc4s3)c(F)cc2c1=O | 62.5 (≈ 122 µM) | 125 (≈ 243 µM) | 125 (≈ 243 µM) | 125 (≈ 243 µM) | 125 (≈ 243 µM) | 125 (≈ 243 µM) | 125 (≈ 243 µM) | 125 (≈ 243 µM) | – | – | – | – | – | – | –
7 | O=C(O)c1cn(C2CC2)c2cc(N3CCNCC3)c(F)cc2c1=O [CIPROFLOXACIN] | ≤ 1.95 | ≤ 1.95 | ≤ 1.95 | ≤ 1.95 | ≤ 1.95 | ≤ 1.95 | 3.9 (≈ 11.8 µM) | ≤ 1.95 | – | – | 306 (≈ 923 µM) | Active | – | – | –
8 | O=C(O)c1cn(-c2ccc(F)cc2F)c2nc(Sc3nc4cc(Cl)ccc4[nH]3)c(F)cc2c1=O | 7.8 (≈ 15.5 µM) | 15.6 (≈ 31 µM) | 15.6 (≈ 31 µM) | 31.2 (≈ 62.1 µM) | 31.2 (≈ 62.1 µM) | 31.2 (≈ 62.1 µM) | 15.6 (≈ 31 µM) | 31.2 (≈ 62.1 µM) | – | – | – | – | – | – | –
9 | O=C(O)c1cn(-c2ccc(F)cc2F)c2nc(Sc3nc4cc([N+](=O)[O-])ccc4[nH]3)c(F)cc2c1=O | 1.95 (≈ 3.8 µM) | 3.9 (≈ 7.6 µM) | 3.9 (≈ 7.6 µM) | 15.6 (≈ 30.4 µM) | 7.8 (≈ 15.2 µM) | 15.6 (≈ 30.4 µM) | 15.6 (≈ 30.4 µM) | 15.6 (≈ 30.4 µM) | – | Dose-dependent effect | 122 (≈ 237 µM) | Active | 8 | 8 | 8
10 | O=C(O)c1cn(-c2ccc(F)cc2F)c2nc(Sc3nc4ccccc4[nH]3)c(F)cc2c1=O | 7.8 (≈ 16.7 µM) | 15.6 (≈ 33.3 µM) | 15.6 (≈ 33.3 µM) | 31.2 (≈ 66.7 µM) | 15.6 (≈ 33.3 µM) | 31.2 (≈ 66.7 µM) | 31.2 (≈ 66.7 µM) | 31.2 (≈ 66.7 µM) | – | – | – | – | – | – | –

Second part, led by results:

Row | MIC90 (Staphylococcus aureus [1]) [µg/mL] | MIC90 (Escherichia coli [2]) [µg/mL] | MIC90 (Escherichia coli [3]) [µg/mL] | MIC90 (Klebsiella pneumoniae) [µg/mL] | MIC90 (Enterococcus faecalis [4]) [µg/mL] | MIC90 (Enterococcus faecalis [5]) [µg/mL] | MIC90 (Listeria monocytogenes) [µg/mL] | MIC90 (Pseudomonas aeruginosa) [µg/mL] | inhibition [6] | inhibition [10] | SMILES | IC50 (NIH3T3) [µg/mL] | Activity (Staphylococcus aureus [7]) | selectivity ratio [8] | selectivity ratio [9] | selectivity ratio [11]
11 | 125 (≈ 231 µM) | 125 (≈ 231 µM) | 250 (≈ 462 µM) | 125 (≈ 231 µM) | 250 (≈ 462 µM) | 250 (≈ 462 µM) | 125 (≈ 231 µM) | 125 (≈ 231 µM) | – | – | CCOC(=O)c1cn(-c2ccc(F)cc2F)c2nc(Sc3nc4cc([N+](=O)[O-])ccc4[nH]3)c(F)cc2c1=O | – | – | – | – | –
12 | 62.5 (≈ 122 µM) | 250 (≈ 490 µM) | 125 (≈ 245 µM) | 125 (≈ 245 µM) | 125 (≈ 245 µM) | 250 (≈ 490 µM) | 125 (≈ 245 µM) | 62.5 (≈ 122 µM) | – | – | CCOC(=O)c1cn(-c2ccc(F)cc2F)c2nc(Sc3nc4cc(C)ccc4[nH]3)c(F)cc2c1=O | – | – | – | – | –
13 | 62.5 (≈ 118 µM) | 125 (≈ 235 µM) | 62.5 (≈ 118 µM) | 125 (≈ 235 µM) | 125 (≈ 235 µM) | 125 (≈ 235 µM) | 62.5 (≈ 118 µM) | 125 (≈ 235 µM) | – | – | CCOC(=O)c1cn(-c2ccc(F)cc2F)c2nc(Sc3nc4cc(Cl)ccc4[nH]3)c(F)cc2c1=O | – | – | – | – | –
14 | 3.9 (≈ 8.08 µM) | 3.9 (≈ 8.08 µM) | 7.8 (≈ 16.2 µM) | 31.2 (≈ 64.8 µM) | 31.2 (≈ 64.8 µM) | 31.2 (≈ 64.8 µM) | 31.2 (≈ 64.8 µM) | 15.6 (≈ 32.3 µM) | – | – | Cc1ccc2[nH]c(Sc3nc4c(cc3F)c(=O)c(C(=O)O)cn4-c3ccc(F)cc3F)nc2c1 | – | – | – | – | –
